ZTA DNA inh – counter-screen for EBNA-1 inhibitors: inhibitors of Epstein-Barr virus ZTA; ZTA-DNA binding, fluorescence polarization; hit rate 0.15% among 320,000; P03206; inhibition, % at 11 µM; AID 2234; in the data active = inhibition above about 33%
Target sequence (P03206 whole entry, looked up): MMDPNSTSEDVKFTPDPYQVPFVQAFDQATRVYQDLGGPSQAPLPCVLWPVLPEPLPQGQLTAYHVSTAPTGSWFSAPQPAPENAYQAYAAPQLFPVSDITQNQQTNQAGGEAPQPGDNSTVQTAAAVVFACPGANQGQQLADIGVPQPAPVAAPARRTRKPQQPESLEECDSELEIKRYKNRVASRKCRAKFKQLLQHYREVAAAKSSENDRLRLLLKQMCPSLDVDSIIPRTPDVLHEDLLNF
EBNA-1 inhibitor – blocks EBNA-1 binding to DNA | EBNA-1 DNA binding, fluorescence polarization | inhibition, % at 14.8 µM | hit rate 0.34% among 300,000; in the data active = inhibition above about 28%
GPR7 antagonist – human neuropeptides B/W receptor 1 antagonism | inhibition, % at 4.4 µM | P48145 | AID 1861 | GPR7-expressing cells, fluorescence antagonist assay | hit rate 1.1% among 290,000; in the data active = inhibition above about 16%, passing the limit was not always enough;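 also: cells stimulated with the agonist NPW; 0% = agonist with vehicle and 100% = vehicle without agonist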
Target sequence (P48145 whole entry, looked up): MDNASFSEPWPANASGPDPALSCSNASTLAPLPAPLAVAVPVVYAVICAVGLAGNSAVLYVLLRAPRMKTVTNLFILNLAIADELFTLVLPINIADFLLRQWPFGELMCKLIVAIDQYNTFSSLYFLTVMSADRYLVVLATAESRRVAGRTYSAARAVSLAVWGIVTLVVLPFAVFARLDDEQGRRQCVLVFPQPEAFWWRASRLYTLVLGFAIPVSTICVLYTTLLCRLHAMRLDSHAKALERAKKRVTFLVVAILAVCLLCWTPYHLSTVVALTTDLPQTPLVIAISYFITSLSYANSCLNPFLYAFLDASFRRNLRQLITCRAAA
NS3 helicase inh – inhibitors of Hepatitis C virus NS3 helicase | AID 1800 | NS3 helicase DNA unwinding, Cy5 molecular beacon fluorescence | hit rate 0.56% among 290,000 | inhibition, % at 10.9 µM;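 active = inhibition above the mean of all tested compounds plus 3 SD, set per campaign, cut at about 35% in these data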;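 also: 0% = DMSO wells and 100% = thioflavine S control wells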
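Material: hepatitis C virus NS3 helicase domain fragment enzyme; measured by: Cy5 fluorescence, 0 and 60 min reads; control set: DMSO and thioflavine S; incubation: 60 min unwinding reaction at 25 °C after ATP addition; read-out basis: % inhibition from 60/0 min fluorescence ratio, DMSO 0%, thioflavine S 100%; repeats: singlicate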
DNA FID counter-1 – fluorescent intercalator displacement, NS3 helicase counter-screen; DNA fluorescent intercalator displacement, fluorescence; inhibition, % at 7.9 µM; AID 1845; hit rate 0.17% among 290,000;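 also: 0% = vehicle and 100% = reference compound; higher means more ethidium bromide displaced from hairpin DNA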
NS3 helicase cf – HCV NS3 helicase inhibition, confirmation assay; shares compounds with NS3 helicase inh; NS3 helicase DNA unwinding, Cy5 molecular beacon fluorescence; hit rate 31% among 1,600; AID 1943; inhibition, % at 10.9 µM;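 active = inhibition above the mean of all tested compounds plus 3 SD, cutoff set per campaign, cut at about 36% in these data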
DNA FID counter-2 – displaces DNA intercalator in HCV helicase counter-screen | shares compounds with NS3 helicase inh | DNA fluorescent intercalator displacement, fluorescence | inhibition, % at 7.9 µM | hit rate 4% among 1,600;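 also: 0% = vehicle and 100% = reference compound; higher means more displacement of ethidium bromide from the DNA hairpin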
FID counter DR – DNA intercalator displacement in dose response | shares compounds with NS3 helicase inh | fluorescent intercalator displacement from DNA, fluorescence | IC50, µM | 120 tested, under 10 active; call rule not given here
Starred values were filed as active, the others as inactive; i = inactive; x = no result shown; + = active, no number. Compounds with a hit are over-represented: about 2% of the library has one in this group of screens. Rule as the data show it, unless noted: active = inhibition above about 37%; inactive = the rest.

SMILES	ZTA DNA inh	EBNA-1 inhibitor	GPR7 antagonist	NS3 helicase inh	DNA FID counter-1	NS3 helicase cf	DNA FID counter-2	others
C(=Nc1cccc2c(N=Cc3ccco3)cccc12)c1ccco1	-4	6	-8	37*	-1	-15	20
Fc1nc(F)c(F)c(NCCCNc2c(F)c(F)nc(F)c2F)c1F	-4	11	0	52*	6	-8	16
Cc1cccc(OCC(=O)N/N=C/C=C/c2ccco2)c1	6	6	-8	43*	-28	-7	4
COC/C=C/C1=CC2=CC(=O)C(C)(OC(=O)c3cnc4ccccc4n3)C(=O)C2=CN1c1ccc(CO)cc1 (stereo unspecified)	11	9	-7	50*	-13	42*	22
NC(=O)C1CCN(c2nc3c(S(=O)(=O)c4ccccc4)nnn3c3ccccc23)CC1	19	-2	-4	5	-23	x	x
CSc1ccc(NC(=O)Nc2ccc(C(=O)NCC(=O)O)cc2)cc1	x	x	-9	25	-24	-27	5
Cc1ccc(C(=O)C(C)OC(=O)CCN2C(=O)C3C4C=CC(C5CC45)C3C2=O)cc1 (stereo unspecified)	7	6	-5	-9	-56	x	x
COc1ccccc1C(=O)CC(=O)C(=O)Nc1cccc([N+](=O)[O-])c1C	4	-5	2	37*	-17	-33	-17
CCOC(=O)N1CCN(C(=O)C(NC(=O)c2ccc(C(C)(C)C)cc2)C(C)C)CC1 (stereo unspecified)	12	x	x	x	x	x	x
CCN(CCn1cccn1)C(=O)CC1C(=O)NCCN1CCc1ccccc1 (stereo unspecified)	18	-3	-15	-18	-10	x	x
CCc1ccc(NC(=O)Cc2c(C(=O)O)n(C)c3ccccc23)cc1	18	-3	-15	37*	-34	52*	-25
C#CCn1cc(Cl)cc(C(=O)Nc2ccccc2)c1=O	1	-3	10	9	-6	x	x
O=S1(=O)NC2c3ccccc3CC2O1 (stereo unspecified)	5	0	-7	40*	4	-13	1
CC(=O)C1=C(O)C(=O)N(c2cc(C(C)(C)C)on2)C1c1ccc(C(C)C)cc1 (stereo unspecified)	-5	-15	-2	36	-33	x	x
COC(=O)[C@H](Cc1ccccc1)NC(=O)O[C@@H]1C(=O)c2cc(OC)ccc2O[C@H]1c1ccc(OC)c(Br)c1	-1	2	7	12	-22	x	x
c1coc(CNc2nc(N3CCCCC3)nc3ccccc23)c1	4	-12	16	-15	8	x	x
O=C(O)CN1C(=O)/C(=C\c2cc(Br)ccc2OCc2ccccc2Cl)SC1=S	7	6	-22	47*	15	69*	48*
CC(/C=N/NC(=O)Cc1cc(=O)[nH][nH]1)=C\c1ccccc1	5	3	-5	39*	-22	-6	3
N#Cc1sc(NCc2ccccn2)nc1Cl	-8	2	-7	20	-5	x	x
CC(C)NC(=O)COc1coc(CN2CCN(C(=O)c3ccco3)CC2)cc1=O	-4	6	x	x	x	x	x
Nc1n[nH]c(N)c1N=Nc1cccc(F)c1	-22	1	-13	-2	-2	x	x
CCn1cc(Cl)c(C(=O)Nc2cccc(CN3CCOCC3)c2)n1	x	x	10	3	-2	x	x
COc1ccccc1-c1nnc(NC(=O)c2ccc(S(=O)(=O)N3CCCC3)cc2)o1	-4	0	-13	53*	-56	1	-19
CCOc1ccc(C(=O)N/N=C/c2ccc(-c3ccc(S(=O)(=O)Nc4ncccn4)cc3)o2)cc1	7	5	-6	10	-35	x	x
CCOc1ccc(/C=C2\SC(=S)N(C(C(=O)O)c3ccccc3)C2=O)cc1OC (stereo unspecified)	6	4	5	28	-24	x	x
SMILES	ZTA DNA inh	EBNA-1 inhibitor	GPR7 antagonist	NS3 helicase inh	DNA FID counter-1	NS3 helicase cf	DNA FID counter-2	others
O=C(Nc1nc2c(F)cc(F)cc2s1)C1CC(=O)N(Cc2ccco2)C1 (stereo unspecified)	3	4	-1	41*	-10	-8	-27
CC1(C(=O)OCC(=O)NNC(=O)COc2ccc(Cl)cc2)CC1(Cl)Cl (stereo unspecified)	4	-2	x	x	x	x	x
Cc1c(Cl)cccc1NC(=O)CSc1sc2c(O)cc(=O)[nH]c2c1C#N	7	-6	19	37*	-7	-9	8
COc1ccccc1C1C2=C(CCCC2=O)N(CC(=O)O)C2=C1C(=O)CCC2	-12	-12	15	41*	-4	-10	14
Cc1cccc(N2CC(C(=O)Nc3nnc(SCC(=O)N4CCOCC4)s3)CC2=O)c1 (stereo unspecified)	7	14	-8	13	-45	x	x
CCNc1ccc(Br)cc(C(=O)/C=C/c2ccc3c(c2)OCO3)c1=O	6	12	8	47*	-22	41*	-5
CN(C)c1ccc(-c2nnc(-c3ccccc3F)o2)cc1	9	3	2	1	-30	x	x
C=CCOc1cccc(C2C(C(=O)c3ccco3)=C(O)C(=O)N2Cc2ccco2)c1 (stereo unspecified)	-4	0	-3	38*	-46	23	-16
O=C(Nc1ccccc1)N1CCN(Cc2ccc(Cl)cc2)CC1	11	-2	7	-9	-15	x	x
COc1ccc(OC)c(-c2c3cc(O)c(=O)cc-3oc3cc(O)c(O)cc23)c1	6	20	-8	44*	-10	87*	i
CCCn1c(/C=C/c2ccco2)nc2ccccc21	8	-2	6	52*	-35	1	5
Cc1ccccc1NC(=O)CSc1nnc(-c2ccco2)c(-c2ccco2)n1	10	3	-12	41*	-24	51*	-8	FID counter DR=>79
COc1ccc(NC(=O)c2cc(-c3ccco3)nc3ccccc23)cc1S(=O)(=O)N1CCOCC1	-1	2	-6	54*	-23	73*	14
CCN(CC)CCCNC(=O)c1nn2c(C(F)(F)F)cc(-c3ccccc3)nc2c1Cl	x	x	-24	-1	7	x	x
CCCNc1c(NS(=O)(=O)c2cccc(C#N)c2)c(=O)oc2ccccc12	-2	15	1	8	-16	x	x
CC(C)c1ccc(C(CC(=O)c2ccc(Cl)cc2)C(=O)O)cc1 (stereo unspecified)	-4	3	-5	37*	-42	68*	-19
O=C(CN(c1ccc(Br)cc1)S(=O)(=O)c1ccc(Cl)c([N+](=O)[O-])c1)NCCc1ccccc1	-12	9	-10	0	-1	x	x
CN(C)c1ccc(C=Nc2ccc(N(C)C)cc2)cc1	+	+	0	37*	5	5	17
COC(=O)c1cc(N=Cc2c(O)c3ccccc3oc2=O)cc(C(=O)OC)c1	13	-15	1	40*	2	4	10
Cc1cc(C)n2nc(SCC(=O)Nc3ccc(F)cc3)nc2n1	-1	-1	-5	51*	-3	-12	3
